A short description of data set [1]: Inhibition of advanced glycation end product formation assessed as protection of reactive primary amines by measuring increase in primary amine level at 100 uM incubated for 7 days using BSA and glycolaldehyde by TNBSA assay. Type of data set: physicochemical. The conditions noted are these: 168 h. A digest of the protocol: (§1)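 BSA was modified with glycolaldehyde in the presence of 2-AIs. Total primary amines were quantified by TNBSA, independent of fluorescence. Protection appears as preserved free amines relative to GO-modified BSA, with basal free-amine level of BSA before GO/2-AI treatment as reference. DMSO and PBS served as vehicle controls, with aminoguanidine as comparator.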

Data set [2] can be described thus: Induction of breaking of pre-formed carboxymethyl lysine-enriched advanced glycation end product formation using BSA and glyoxylic acid assessed as increase in primary amine content at 400 uM after 24 hrs by TNBSA assay relative to pre-formed CML-enriched AGE. A digest of the protocol: (§2)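 CML-enriched AGE-BSA was pre-formed from 50 mg/mL BSA and 25 mM glyoxylic acid with sodium cyanoborohydride over 48 h, then purified by dialysis. The glycated protein was exposed to 2-AIs for 24 h. Free primary amines were quantified by TNBSA and compared with untreated CML-BSA. DMSO and PBS served as vehicle controls, with aminoguanidine as reference.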

Data set [3] is described as follows: Induction of breaking of pre-formed carboxymethyl lysine-enriched advanced glycation end product formation using BSA and glyoxylic acid assessed as increase in primary amine content at 400 uM after 24 hrs by TNBSA assay relative to 4,4'-(butane-1,4-diyl)bis(1H-imidazol-2-amine) dihydrochloride.
Data set [4] is described as follows: Induction of breaking of pre-formed carboxymethyl lysine-enriched advanced glycation end product formation using BSA and glyoxylic acid assessed as increase in primary amine content at 400 uM after 24 hrs by TNBSA assay relative to BSA alone. In a few lines:
as §2

Data set [5] can be described thus: Inhibition of advanced glycation end product formation assessed as protection of reactive primary amines by measuring increase in primary amine level at 100 uM incubated for 7 days using BSA and glycolaldehyde by TNBSA assay relative to control BSA. On the set-up: scale not given: the % may be the effect or the level left. The conditions noted are these: 168 h. The class given is physicochemical. In a few lines:
as §1

The nature of data set [6]: Induction of breaking of pre-formed advanced glycation end product formation using BSA assessed as restoration of glycated -BSA primary amine content after 24 hrs by TNBSA assay.
Data set [7] is described as follows: Inhibition of advanced glycation end product formation assessed as protection of reactive primary amines by measuring primary amine reduction using BSA and glycolaldehyde by TNBSA assay. Type of data set: physicochemical. Details: scale not given: the % may be the effect or the level left. In a few lines: as §1
A short description of data set [8]: Inhibition of advanced glycation end product formation using BSA and glycolaldehyde at 40 uM by standard fluorescence based assay. The class given is physicochemical.
The nature of data set [9]: Inhibition of advanced glycation end product formation using BSA and glycolaldehyde at 400 uM by standard fluorescence based assay. Type of data set: physicochemical.

The source made the active and inactive calls. No cut-off for these calls is given here.

From ChEMBL document CHEMBL3621175, “Second generation 2-aminoimidazole based advanced glycation end product inhibitors and breakers” (Bioorg Med Chem Lett, 2015) come the findings set out here.

On to `Nc1nc(Cc2ccc(O)cc2)c[nH]1`, for which the “inhibition (INH)” value in data set [1] was “Active”.
With `N=C(N)NN`, the outcome in data set [2], in data set [3] and in data set [4] was inactive.
`NCCCCc1c[nH]c(N)n1`: the Activity was 97.9% in [2], 64.5% in [3], 44.6% in data set [5] and 52.5% in [4]. Also, the “inhibition (INH)” value in [1] is recorded as “Active”.
Consider `NCCCc1c[nH]c(N)n1`, for which the Activity in data set [2] worked out at 110%; in [3] it was 79.4%; in data set [4], 67.5%. In addition, the “inhibition (INH)” value in data set [1] is reported as “Active”.
In the case of `N=C(N)NCCCc1c[nH]c(N)n1`, the “inhibition (INH)” value in data set [1] is given as “Active”.
Same read-out and setting: next, `Nc1nc(Cc2c[nH]c3ccccc23)c[nH]1`: “Active”; `Nc1nc(Cc2c[nH]cn2)c[nH]1`: “Active”.
On to `Nc1nc(CCCCc2c[nH]c(N)n2)c[nH]1`, for which the “inhibition (INH)” value in data set [1] was “Active”; in data set [8] it was 5.6%; in [9] it was 44.6%. For the same molecule, the Activity in data set [6] is 78.9%; in data set [7] it was 3.6%.
